Measured values pooled from the literature.
nupG: nupG (Escherichia coli, UniProt P0AFF4)
ESR1: Estrogen receptor (ESR1, Homo sapiens, UniProt P03372)
PIK3C3: Phosphatidylinositol 3-kinase catalytic subunit type 3 (PIK3C3, Homo sapiens, UniProt Q8NEB9)
ADRA2C: Alpha-2C adrenergic receptor (ADRA2C, Homo sapiens, UniProt P18825)
CA14: Carbonic anhydrase 14 (CA14, Homo sapiens, UniProt Q9ULX7)

| Compound | target | assay | conditions | measurement | result |
| --- | --- | --- | --- | --- | --- |
| Nc1ccn([C@@H]2O[C@H](CO)[C@@H](O)[C@H]2O)c(=O)n1 | nupG | binding, ITC |  | Kd | 144 µM |
| CNc1nc(C#Cc2ccc(Cl)s2)nc2c1ncn2[C@H]1[C@H](O)[C@H](O)[C@]2(C(=O)OCc3ccccc3)C[C@H]12 | Nociceptin receptor (OPRL1, Homo sapiens, UniProt P41146) | ligand displacement, radioligand |  | Ki | > 10 µM |
| C[C@]12CCC3=C4CCC(=O)C=C4CC[C@H]3[C@@H]1CC[C@@]2(O)CC#N | ESR1 | reporter gene, agonist |  | EC50 | > 25 µM |
| CCC(S)C(C)CO (stereo not drawn) | OR2M3 (Homo sapiens, UniProt Q8NG83) | cAMP, agonist, luciferase |  | EC50 | 1.4 µM |
| CCCOc1cccc2nc(N)n(Cc3ccc(Cl)c(Cl)c3)c12 | Pteridine reductase (PTR1, Trypanosoma brucei brucei, UniProt O76290) | enzyme activity, inhibitor, absorbance |  | Ki | 0.05 µM |
| CCOc1cc(-c2nncn2C)ccc1Nc1ncc2cc(C)nc(NCC(C)(C)C)c2n1 | Serine/threonine-protein kinase PLK4 (PLK4, Homo sapiens, UniProt O00444) | binding, competition with immobilised ligand |  | Kd | 0.071 µM |
| CCC(=O)N1CCC(C(=O)NCC(=O)N2CCN(c3nc(-c4cnc(N)nc4C(F)F)nc(N4CCOCC4)n3)CC2)CC1 | PIK3C3 | binding, competition with immobilised ligand |  | Kd | 0.1 µM |
| CCCNc1nc2ccccc2n1Cc1ccc(Cl)cc1 | ADRA2C | ligand displacement, radioligand |  | Ki | 0.434 µM |
| C=CC(=O)N1CCC(C(=O)N(C)CC(=O)N2CCN(c3nc(-c4cnc(N)nc4C(F)F)nc(N4CCOCC4)n3)CC2)CC1 | PIK3C3 | binding, competition with immobilised ligand |  | Kd | 0.275 µM |
| Cc1cc(Nc2cc3ncccc3c(N[C@@H]3C[C@H]4CC[C@@H](C3)N4CCC#N)n2)n[nH]1 | Death-associated protein kinase 3 (DAPK3, Homo sapiens, UniProt O43293) | binding, competition with immobilised ligand |  | Kd | 0.019 µM |
| ON=Cc1ccc(-c2ccc(O)c(F)c2)c(Cl)c1O | ESR1 | reporter gene, agonist, luciferase |  | EC50 | 1.63 µM |
| COc1ccc2c(c1)c(CC(=O)O)c(C)n2C(=O)c1ccc(Cl)cc1 | Peroxisome proliferator-activated receptor gamma (Pparg, Mus musculus, UniProt P37238) | reporter gene, agonist, luciferase |  | EC50 | 12.1 µM |
| On1ccccc1=S | CA14 | enzyme activity, inhibitor, stopped-flow |  | Ki | 7.1 µM |
| N[C@H]1C[C@@H](C(=O)O)CC1=C(C(F)(F)F)C(F)(F)F | Ornithine aminotransferase, mitochondrial (OAT, Homo sapiens, UniProt P04181) | binding, stopped-flow |  | Kd | 3000 µM |
| Cc1occc(=O)c1O | CA14 | enzyme activity, inhibitor, stopped-flow |  | Ki | 7.2 µM |
| CNCC[C@@H](Oc1ccccc1CCCF)c1ccccc1 | Norepinephrine transporter (Slc6a2, Rattus norvegicus, UniProt Q9WTR4) | ligand displacement, radioligand | cell membranes | Ki | 0.023 µM |
| Cc1cn([C@H]2C[C@H](O)[C@@H](CO)O2)c(=O)[nH]c1=O | nupG | binding, ITC |  | Kd | 162 µM |
| C=CC(=O)N1CCC(C(=O)NCC(=O)N2CCN(c3nc(-c4cnc(N)nc4C(F)F)nc(N4CCOCC4)n3)CC2)CC1 | PIK3C3 | binding, competition with immobilised ligand |  | Kd | 0.054 µM |
| C[C@H]1Oc2cc(cnc2N)-c2c(nn(C)c2C#N)CN(C)C(=O)c2ccc(F)cc21 | Mitogen-activated protein kinase kinase kinase 13 (MAP3K13, Homo sapiens, UniProt O43283) | cell-free assay | lysate | Ki | 0.0327 µM |
| CCCCN1CCC(COC(=O)c2ccc(N)c(OCF)c2)CC1 | ADRA2C | cell-free assay, radioligand |  | Ki | 0.778 µM |
| C[C@]12CC[C@H](O)CC1=CC[C@@H]1[C@@H]2CC[C@]2(C)C(c3cccnc3)=CC[C@@H]12 | Estrogen receptor (ESR1, Homo sapiens, UniProt P03372, Y537C) | ligand displacement in cells, radioligand |  | Ki | 0.25 µM |
